ChEMBL document CHEMBL3045357, “DNA adducts as biomarkers for oxidative and genotoxic stress from pesticides in crop plants” (J Agric Food Chem, 2008)

Key:
Format in all cases: organism-based
Settings in all cases: in vivo, other, 336 h
Vitis vinifera [1] = assay: Genotoxicity in Vitis vinifera exposed to compound through spray 4 times over 2 weeks assessed as relative adduct level A3 measured per 10^9 nucleotides using [32P]labeling based autoradiography relative to untreated control
In short: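 Plants grown 2-6 weeks, groups of 2-4 sprayed four times over 2 weeks with label-rate formulations; water-sprayed controls. Leaf DNA kit-extracted. 10 µg DNA digested with micrococcal nuclease/spleen phosphodiesterase 4 h at 37 °C. NP1-enriched, then labeled with [γ-32P]ATP/T4 kinase 45 min at 37 °C. 2D PEI-cellulose TLC, imager readout. Samples spiked with 50 fmol HX-dG standard.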

Vitis vinifera [2] = assay: Genotoxicity in Vitis vinifera exposed to compound through spray 4 times over 2 weeks assessed as relative adduct level A2 measured per 10^9 nucleotides using [32P]labeling based autoradiography relative to untreated control
In short: (§1)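 Plants (2–6 weeks grown), groups of 2–4, sprayed 4 times over 2 weeks with formulations diluted per label (chlorothalonil 1:256, carbaryl 1:64 in water); controls water-sprayed. DNA from 1 g leaf via DNeasy Maxi kit. 10 µg DNA digested with micrococcal nuclease/spleen phosphodiesterase (4 h, 37 °C), NP1-enriched (45 min, 37 °C), labelled with [γ-32P]ATP/T4 kinase (45 min, 37 °C).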

Vitis vinifera [3] = assay: Genotoxicity in Vitis vinifera exposed to compound through spray 4 times over 2 weeks assessed as relative adduct level A1 measured per 10^9 nucleotides using [32P]labeling based autoradiography relative to untreated control; in short: as §1
Cucumis sativus [4] = assay: Genotoxicity in Cucumis sativus (cucumber) exposed to compound through spray 4 times over 2 weeks assessed as relative adduct level A3 measured per 10^9 nucleotides using HX-dG internal standard using [32P]labeling based autoradiography relative to untreated control; in short: as §1
Cucumis sativus [5] = assay: Genotoxicity in Cucumis sativus (cucumber) exposed to compound through spray 4 times over 2 weeks assessed as relative adduct level A2 measured per 10^9 nucleotides using HX-dG internal standard using [32P]labeling based autoradiography relative to untreated control; in short: as §1
Cucumis sativus [6] = assay: Genotoxicity in Cucumis sativus (cucumber) exposed to compound through spray 4 times over 2 weeks assessed as relative adduct level A1 measured per 10^9 nucleotides using HX-dG internal standard using [32P]labeling based autoradiography relative to untreated control; in short: as §1
Cucumis sativus [7] = assay: Genotoxicity in Cucumis sativus (cucumber) exposed to compound through spray 4 times over 2 weeks assessed as relative adduct level A3 measured per 10^9 nucleotides using [32P]labeling based autoradiography relative to untreated control; in short: as §1
Cucumis sativus [8] = assay: Genotoxicity in Cucumis sativus (cucumber) exposed to compound through spray 4 times over 2 weeks assessed as relative adduct level A2 measured per 10^9 nucleotides using [32P]labeling based autoradiography relative to untreated control; in short: as §1
Cucumis sativus [9] = assay: Genotoxicity in Cucumis sativus (cucumber) exposed to compound through spray 4 times over 2 weeks assessed as relative adduct level A1 measured per 10^9 nucleotides using [32P]labeling based autoradiography relative to untreated control; in short: as §1
Phaseolus vulgaris [10] = assay: Genotoxicity in Phaseolus vulgaris (bush beans) exposed to compound through spray 4 times over 2 weeks assessed as relative adduct level A6 measured per 10^9 nucleotides using HX-dG internal standard using [32P]labeling based autoradiography relative to untreated control; in short: as §1
Phaseolus vulgaris [11] = assay: Genotoxicity in Phaseolus vulgaris (bush beans) exposed to compound through spray 4 times over 2 weeks assessed as relative adduct level A5 measured per 10^9 nucleotides using HX-dG internal standard using [32P]labeling based autoradiography relative to untreated control; in short: as §1
Phaseolus vulgaris [12] = assay: Genotoxicity in Phaseolus vulgaris (bush beans) exposed to compound through spray 4 times over 2 weeks assessed as relative adduct level A4 measured per 10^9 nucleotides using HX-dG internal standard using [32P]labeling based autoradiography relative to untreated control; in short: as §1
Phaseolus vulgaris [13] = assay: Genotoxicity in Phaseolus vulgaris (bush beans) exposed to compound through spray 4 times over 2 weeks assessed as relative adduct level A3 measured per 10^9 nucleotides using HX-dG internal standard using [32P]labeling based autoradiography relative to untreated control; in short: as §1
Phaseolus vulgaris [14] = assay: Genotoxicity in Phaseolus vulgaris (bush beans) exposed to compound through spray 4 times over 2 weeks assessed as relative adduct level A2 measured per 10^9 nucleotides using HX-dG internal standard using [32P]labeling based autoradiography relative to untreated control; in short: as §1
Phaseolus vulgaris [15] = assay: Genotoxicity in Phaseolus vulgaris (bush beans) exposed to compound through spray 4 times over 2 weeks assessed as relative adduct level A1 measured per 10^9 nucleotides using HX-dG internal standard using [32P]labeling based autoradiography relative to untreated control; in short: as §1
Phaseolus vulgaris [16] = assay: Genotoxicity in Phaseolus vulgaris (bush beans) exposed to compound through spray 4 times over 2 weeks assessed as relative adduct level A6 measured per 10^9 nucleotides using [32P]labeling based autoradiography relative to untreated control; in short: as §1
Phaseolus vulgaris [17] = assay: GenoToxicity in Phaseolus vulgaris (bush beans) exposed to compound through spray 4 times over 2 weeks assessed as relative adduct level A5 measured per 10^9 nucleotides using [32P]labeling based autoradiography relative to untreated control; in short: as §1
Phaseolus vulgaris [18] = assay: Genotoxicity in Phaseolus vulgaris (bush beans) exposed to compound through spray 4 times over 2 weeks assessed as relative adduct level A4 measured per 10^9 nucleotides using [32P]labeling based autoradiography relative to untreated control; in short: as §1
Phaseolus vulgaris [19] = assay: Genotoxicity in Phaseolus vulgaris (bush beans) exposed to compound through spray 4 times over 2 weeks assessed as relative adduct level A3 measured per 10^9 nucleotides using [32P]labeling based autoradiography relative to untreated control; in short: as §1
Phaseolus vulgaris [20] = assay: Genotoxicity in Phaseolus vulgaris (bush beans) exposed to compound through spray 4 times over 2 weeks assessed as relative adduct level A2 measured per 10^9 nucleotides using [32P]labeling based autoradiography relative to untreated control; in short: as §1
Phaseolus vulgaris [21] = assay: Genotoxicity in Phaseolus vulgaris (bush beans) exposed to compound through spray 4 times over 2 weeks assessed as relative adduct level A1 measured per 10^9 nucleotides using [32P]labeling based autoradiography relative to untreated control; in short: as §1
Glycine max [22] = assay: Genotoxicity in Glycine max (soybean) exposed to compound through spray 4 times over 2 weeks assessed as relative adduct level A6 measured per 10^9 nucleotides using HX-dG internal standard using [32P]labeling based autoradiography relative to untreated control; in short: as §1
Glycine max [23] = assay: Genotoxicity in Glycine max (soybean) exposed to compound through spray 4 times over 2 weeks assessed as relative adduct level A5 measured per 10^9 nucleotides using HX-dG internal standard using [32P]labeling based autoradiography relative to untreated control; in short: as §1
Glycine max [24] = assay: Genotoxicity in Glycine max (soybean) exposed to compound through spray 4 times over 2 weeks assessed as relative adduct level A4 measured per 10^9 nucleotides using HX-dG internal standard using [32P]labeling based autoradiography relative to untreated control; in short: as §1
Glycine max [25] = assay: Genotoxicity in Glycine max (soybean) exposed to compound through spray 4 times over 2 weeks assessed as relative adduct level A3 measured per 10^9 nucleotides using HX-dG internal standard using [32P]labeling based autoradiography relative to untreated control; in short: as §1

SMILES: N#Cc1c(Cl)c(Cl)c(Cl)c(C#N)c1Cl [CHLOROTHALONIL]
- Activity (Vitis vinifera [1]): 155
- Activity (Vitis vinifera [2]): 66
- Activity (Vitis vinifera [3]): 36
- Activity (Cucumis sativus [4]): 10667 cpm
- Activity (Cucumis sativus [5]): 12506 cpm
- Activity (Cucumis sativus [6]): 5420 cpm
- Activity (Cucumis sativus [7]): 229
- Activity (Cucumis sativus [8]): 268
- Activity (Cucumis sativus [9]): 116
- Activity (Phaseolus vulgaris [10]): 6051 cpm
- Activity (Phaseolus vulgaris [11]): 4410 cpm
- Activity (Phaseolus vulgaris [12]): 2814 cpm
- Activity (Phaseolus vulgaris [13]): 5038 cpm
- Activity (Phaseolus vulgaris [14]): 5697 cpm
- Activity (Phaseolus vulgaris [15]): 5901 cpm
- Activity (Phaseolus vulgaris [16]): 174
- Activity (Phaseolus vulgaris [17]): 127
- Activity (Phaseolus vulgaris [18]): 81
- Activity (Phaseolus vulgaris [19]): 145
- Activity (Phaseolus vulgaris [20]): 164
- Activity (Phaseolus vulgaris [21]): 169
- Activity (Glycine max [22]): 16472 cpm
- Activity (Glycine max [23]): 4613 cpm
- Activity (Glycine max [24]): 6823 cpm
- Activity (Glycine max [25]): 6932 cpm
